Laboratory results: ChEMBL document CHEMBL2177040, “Down-regulation of the human VEGF gene expression by perylene monoimide derivatives” (Bioorg Med Chem Lett, 2012)
Active and inactive are the calls of the source. The rule behind the calls is not given here.

Tests used:
Nucleic Acid [1] = experiment: Binding affinity to VEGF quadruplex DNA in human MCF7 cells assessed as downregulation of VEGF mRNA expression at 0.75 to 6 uM after 24 hrs by semi-quantitative RT-PCR analysis; format: cell-based
Nucleic Acid [2] = experiment: Binding affinity to VEGF quadruplex DNA in human HeLa cells assessed as downregulation of VEGF mRNA expression at 0.75 to 6 uM after 24 hrs by semi-quantitative RT-PCR analysis; format: cell-based
Nucleic Acid [3] = experiment: Binding affinity to VEGF quadruplex DNA in human HCT15 cells assessed as downregulation of VEGF mRNA expression at 0.75 to 6 uM after 24 hrs by semi-quantitative RT-PCR analysis; format: cell-based; settings: HCT-15
A549 [4] = experiment: Downregulation of GAPDH mRNA expression in human A549 cells at 0.75 to 6 uM after 24 hrs by semi-quantitative RT-PCR analysis; format: functional, cell-based
How it was run: (§1)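 A549 cells (3.0 × 10^5) treated 24 h at graded compound concentrations; RNA reverse-transcribed and GAPDH cDNA amplified by gene-specific PCR at a cycle number chosen for linear signal, with band intensity by semi-quantitative gel read-out.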

A549 [5] = experiment: Downregulation of Max mRNA expression in human A549 cells at 0.75 to 6 uM after 24 hrs by semi-quantitative RT-PCR analysis; format: functional, cell-based
A549 [6] = experiment: Downregulation of COX2 mRNA expression in human A549 cells at 0.75 to 6 uM after 24 hrs by semi-quantitative RT-PCR analysis; format: functional, cell-based
Nucleic Acid [7] = experiment: Binding affinity to c-Myc quadruplex DNA in human A549 cells assessed as downregulation of c-Myc mRNA expression after 24 hrs by semi-quantitative RT-PCR analysis; format: cell-based
Nucleic Acid [8] = experiment: Binding affinity to VEGF quadruplex DNA in human A549 cells assessed as downregulation of VEGF mRNA expression after 24 hrs by semi-quantitative RT-PCR analysis; format: cell-based
How it was run: (§2)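 A549 cells (3.0 × 10^5) exposed to a range of compound concentrations for 24 h; total RNA reverse-transcribed and cDNA amplified with gene-specific primers at a cycle number chosen per gene for linear signal. VEGF bands quantified by densitometry, normalized to GAPDH; three separate experiments.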

Nucleic Acid [9] = experiment: Binding affinity to Bcl2 quadruplex DNA in human A549 cells assessed as downregulation of Bcl2 mRNA expression in human A549 cells after 24 hrs by semi-quantitative RT-PCR analysis; format: cell-based
Nucleic Acid [10] = experiment: Binding affinity to VEGF quadruplex DNA in human A549 cells assessed as downregulation of VEGF protein level after 24 hrs by Western blot analysis; format: cell-based
How it was run: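 A549 cells (3.0 × 10^5) treated with a range of compound concentrations for 24 h; lysate proteins separated by SDS-PAGE and blotted with rabbit polyclonal anti-VEGF, detected with HRP-conjugated goat anti-rabbit IgG.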

Nucleic Acid [11] = experiment: Binding affinity to VEGF quadruplex DNA in human A549 cells assessed as downregulation of VEGF121 mRNA expression after 24 hrs by semi-quantitative RT-PCR analysis; format: cell-based; how it was run: as §2
HeLa = experiment: Cytotoxicity against human HeLa cells assessed as cell viability after 72 hrs by SRB assay; format: functional, cell-based
Nucleic Acid [12] = experiment: Binding affinity to VEGF quadruplex DNA in human A549 cells assessed as downregulation of VEGF165 mRNA expression after 24 hrs by semi-quantitative RT-PCR analysis; format: cell-based; how it was run: as §2
MCF7 = experiment: Cytotoxicity against human MCF7 cells assessed as cell viability after 72 hrs by SRB assay; format: functional, cell-based; settings: MCF7, 72 h
HCT-15 = experiment: Cytotoxicity against human HCT15 cells assessed as cell viability after 72 hrs by SRB assay; format: functional, cell-based; settings: HCT-15, 72 h
A549 [13] = experiment: Cytotoxicity against human A549 cells assessed as cell viability after 72 hrs by SRB assay; format: functional, cell-based; settings: A549, 72 h
How it was run: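 Sulforhodamine B colorimetric assay on A549 cells. IC50 derived from the concentration versus percent growth inhibition curve. Mean ± standard deviation of three independent experiments, each in triplicate.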

Nucleic Acid [14] = experiment: Binding affinity to VEGF quadruplex DNA at 40 uM after 1 to 72 hrs by spectroscopic analysis; format: nucleic-acid assay
How it was run: (§3)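 Visible absorbance spectra of compound (40 µM) in 10 mM Tris-HCl pH 7.4 with 100 mM KCl, without DNA, with preformed VEGF quadruplex (20 µM V32G), or with salmon sperm duplex DNA matched in absorbance to the quadruplex; recorded at 0, 8 and 72 h incubation.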

[15] = Solubility of the compound in Tris-HCl buffer at 40 uM at pH 7.4 after 1 to 72 hrs by spectroscopic analysis in presence of salmon sperm DNA duplex; format: physicochemical; settings: pH 7.4, 40 µM; how it was run: as §3
[16] = Solubility of the compound in Tris-HCl buffer at 40 uM at pH 7.4 after 1 to 72 hrs by spectroscopic analysis in presence of VEGF quadruplex; format: physicochemical; settings: pH 7.4, 40 µM; how it was run: as §3
[17] = Solubility of the compound in Tris-HCl buffer at 40 uM at pH 7.4 after 72 hrs by spectroscopic analysis in absence of DNA; format: physicochemical; settings: pH 7.4, 72 h; how it was run: as §3
Nucleic Acid [18] = experiment: Binding affinity to VEGF V32G-G-quadruplex DNA after 10 hrs by polyacrylamide electrophoresis; format: nucleic-acid assay
How it was run: (§4)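 Duplex/G-quadruplex competition: FAM-labelled G-rich strand V32G (2 µM) plus complementary C-rich strand (2 µM) with twofold-diluted compound in Tris-HCl pH 7.4, 100 mM KCl; denatured 95 °C 5 min, slow-cooled to 55 °C and held 10 h, then rapidly cooled to 4 °C. Products resolved on 16% native PAGE containing 50 mM KCl (4 °C, 350 V, 10 h); duplex vs monomeric quadruplex bands imaged.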

Nucleic Acid [19] = experiment: Binding affinity to VEGF VT-66-G-quadruplex DNA after 30 mins by DNA polymerase stop assay; format: nucleic-acid assay
How it was run: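 Polymerase stop: compound (twofold dilution) with template VT-66 (100 nM) and FAM-labelled primer P16 (100 nM) in 10 mM Tris-HCl pH 7.4, denatured 95 °C 5 min, slow-cooled to 37 °C. Extension started with dNTPs, 3 mM MgCl2 and Klenow fragment (1 unit), 37 °C 30 min. Resolved on 12% denaturing PAGE; stopped/(stopped+full-length) ratio plotted against concentration.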

Nucleic Acid [20] = experiment: Binding affinity to VEGF quadruplex DNA in human A549 cells assessed as downregulation of VEGF protein level at 0.2 to 2.8 uM after 24 hrs by Western blot analysis; format: cell-based
How it was run: (§5)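 A549 cells (3.0 × 10^5) exposed to a range of compound concentrations for 24 h. Lysate proteins separated by SDS-PAGE and blotted with rabbit polyclonal VEGF antibody, then HRP-conjugated goat anti-rabbit IgG. Top concentrations chosen from cytotoxicity data.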

Nucleic Acid [21] = experiment: Binding affinity to VEGF quadruplex DNA in human A549 cells assessed as downregulation of VEGF protein level at 3.1 to 50 uM after 24 hrs by Western blot analysis; format: cell-based; how it was run: as §5
Nucleic Acid [22] = experiment: Binding affinity to VEGF quadruplex DNA in human A549 cells assessed as downregulation of VEGF165 mRNA expression at 50 uM after 24 hrs by semi-quantitative RT-PCR analysis; format: cell-based
How it was run: (§6)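 A549 cells (3.0 × 10^5) treated 24 h. Total RNA extracted and reverse-transcribed; cDNA amplified with gene-specific primers, with cycle number set so that product intensity tracks cDNA amount. Both VEGF bands quantified by scan densitometry and normalised to GAPDH; three separate experiments.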

Nucleic Acid [23] = experiment: Binding affinity to VEGF quadruplex DNA in human A549 cells assessed as downregulation of VEGF121 mRNA expression at 50 uM after 24 hrs by semi-quantitative RT-PCR analysis; format: cell-based; how it was run: as §6
Nucleic Acid [24] = experiment: Binding affinity to VEGF V32G-double stranded DNA at 1 to 32 uM after 10 hrs by polyacrylamide electrophoresis; format: nucleic-acid assay
How it was run: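 FAM-labeled VEGF G-rich strand (V32G, 2 µM) plus complementary C-rich strand (2 µM) with twofold-diluted compound in Tris-HCl pH 7.4, 100 mM KCl. Denatured 95 °C 5 min, slow-cooled to 55 °C, held 10 h, then rapidly cooled to 4 °C. Separated on 16% native PAGE with 50 mM KCl (4 °C, 350 V, 10 h); duplex vs monomeric quadruplex bands imaged.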

[25] = Inhibition of DNA polymerase at > 1 uM
How it was run: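 Klenow polymerase stop assay. Template VT-66 (100 nM) and FAM-primer P16 (100 nM) with twofold-diluted compound in 10 mM Tris-HCl pH 7.4, denatured 95 °C 5 min, slow-cooled to 37 °C. Extension started with dNTPs, 3 mM MgCl2 and Klenow fragment (1 unit), 37 °C 30 min. Products on 12% denaturing PAGE; stopped/total extended ratio plotted.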

[26] = Solubility of the compound in Tris-HCl buffer at 40 uM at pH 7.4 after 1 to 72 hrs by spectroscopic analysis in absence of DNA; format: physicochemical; settings: pH 7.4, 40 µM
How it was run: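 Compound at 40 µM in 10 mM Tris-HCl pH 7.4 with 100 mM KCl, without DNA. Visible absorbance spectra recorded at 0, 8 and 72 h.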

Nucleic Acid [27] = experiment: Binding affinity to VEGF V32G-G-quadruplex DNA at 1 to 32 uM after 10 hrs by polyacrylamide electrophoresis; format: nucleic-acid assay; how it was run: as §4
A549 [28] = experiment: Downregulation of GAPDH mRNA expression in human A549 cells at 3 to 24 uM after 24 hrs by semi-quantitative RT-PCR analysis; format: functional, cell-based; how it was run: as §1
A549 [29] = experiment: Downregulation of Max mRNA expression in human A549 cells at 3 to 24 uM after 24 hrs by semi-quantitative RT-PCR analysis; format: functional, cell-based
A549 [30] = experiment: Downregulation of COX2 mRNA expression in human A549 cells at 3 to 24 uM after 24 hrs by semi-quantitative RT-PCR analysis; format: functional, cell-based

CCN(CC)CCN1C(=O)c2ccc3c4cccc5c(N6CCNCC6)ccc(c6ccc(c2c36)C1=O)c54
Activity (Nucleic Acid [1]): Active
Activity (Nucleic Acid [2]): Active
Activity (Nucleic Acid [3]): Active
Activity (A549 [4]): inactive
Activity (A549 [5]): inactive
Activity (A549 [6]): inactive
Activity (Nucleic Acid [7]): Dose-dependent effect
Activity (Nucleic Acid [8]): Dose-dependent effect
Activity (Nucleic Acid [9]): Dose-dependent effect
Activity (Nucleic Acid [10]): Dose-dependent effect
Activity (Nucleic Acid [11]): Dose-dependent effect
IC50 (HeLa): 3 µM
Activity (Nucleic Acid [12]): Dose-dependent effect
IC50 (MCF7): 5.5 µM
IC50 (HCT-15): 4.7 µM
IC50 (A549 [13]): 4 µM
Activity (Nucleic Acid [14]): inactive
solubility [15]: soluble
solubility [16]: soluble
solubility [17]: soluble
Activity (Nucleic Acid [18]): Active
Activity (Nucleic Acid [19]): Dose-dependent effect

C[n+]1ccc(-c2c3nc(c(-c4cc[n+](C)cc4)c4ccc([nH]4)c(-c4cc[n+](C)cc4)c4ccc([nH]4)c(-c4cc[n+](C)cc4)c4nc2C=C4)C=C3)cc1 [TMPYP4]
Activity (Nucleic Acid [20]): inactive
Activity (Nucleic Acid [21]): inactive
Activity (Nucleic Acid [22]): inactive
Activity (Nucleic Acid [23]): inactive
IC50 (A549 [13]): 43.1 µM
Activity (Nucleic Acid [24]): Active
inhibition [25]: Active
Activity (Nucleic Acid [19]): Dose-dependent effect

CC[N+](C)(CC)CCN1C(=O)c2ccc3c4cccc5cccc(c6ccc(c2c36)C1=O)c54.Cc1ccc(S(=O)(=O)[O-])cc1
Activity (A549 [4]): inactive
Activity (A549 [5]): inactive
Activity (A549 [6]): inactive
Activity (Nucleic Acid [7]): Dose-dependent effect
Activity (Nucleic Acid [8]): Dose-dependent effect
Activity (Nucleic Acid [9]): Dose-dependent effect
Activity (Nucleic Acid [20]): inactive
Activity (Nucleic Acid [21]): inactive
Activity (Nucleic Acid [11]): Dose-dependent effect
Activity (Nucleic Acid [12]): Dose-dependent effect
IC50 (A549 [13]): 3.2 µM
solubility [15]: soluble
solubility [16]: soluble
solubility [26]: Insoluble
Activity (Nucleic Acid [27]): Active
Activity (Nucleic Acid [19]): Dose-dependent effect

O=C1c2ccc3c4ccc5c6c(ccc(c7ccc(c2c37)C(=O)N1CCN1CCCCC1)c64)C(=O)N(CCN1CCCCC1)C5=O
Activity (A549 [28]): inactive
Activity (A549 [29]): inactive
Activity (A549 [30]): inactive
Activity (Nucleic Acid [7]): Dose-dependent effect
Activity (Nucleic Acid [8]): Dose-dependent effect
Activity (Nucleic Acid [9]): Dose-dependent effect
Activity (Nucleic Acid [10]): Dose-dependent effect
Activity (Nucleic Acid [11]): Dose-dependent effect
Activity (Nucleic Acid [12]): Dose-dependent effect
IC50 (A549 [13]): 52.4 µM
Activity (Nucleic Acid [14]): Active
solubility [15]: soluble
solubility [16]: soluble
solubility [26]: Insoluble
Activity (Nucleic Acid [27]): Active
Activity (Nucleic Acid [19]): Dose-dependent effect
